Our source for the GFP response vs DMSO, GFP response relative to DMSO and GFP response, % of DMSO values is PubChem BioAssay.

Experiment [1] in a line: hit retest on RPL19A-GFP reporter strain – cell-based, S. cerevisiae, flow cytometry, cherry picks, mother/daughter gates, confirmation (AID 2270;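 active means GFP response below 50% of the DMSO control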). To be noted: 3 h, at 10 µM, stronger effect = lower value, 100 = same GFP as DMSO wells.
Experiment [2] can be described thus: yeast TOR pathway reporter LAP4-GFP change – cell-based, cherry picks, flow cytometry, mother/daughter gates, confirmation (AID 2271;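 active means GFP response above 150% of the DMSO control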;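 further: ratio of sample to DMSO plate mean so 100% equals DMSO level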). To be noted: S. cerevisiae LAP4-GFP strain, 3 h, at 10 µM, stronger effect = higher value, 100 means same as DMSO control. The procedure, abridged:
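System: Alexa 633-stained baker's yeast GFP-fusion strain; quantity: 0.2 OD600 cells; timing: compound exposure 3 h at 30 °C, end-over-end rotation; detection: HT flow cytometry, GFP fluorescence channel; measure: per-gate (all, mother, daughter) GFP response vs DMSO; control set: DMSO-only negative wells, rapamycin 400 ng/mL positive wells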

Experiment [3] in a line: TOR pathway reporter MEP2-GFP, retest of hits – S. cerevisiae, flow cytometry GFP, cherry picks, confirmation (AID 2272;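 active means GFP response above 150% of the DMSO control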;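 further: ratio of well signal to plate DMSO mean so 100% equals DMSO level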). To be noted: S. cerevisiae MEP2-GFP strain, 3 h, at 10 µM, stronger effect = higher value. On the technique in general: A flow cytometer gives signals particle by particle.
A short description of experiment [4]: yeast AGP1-GFP fluorescence change, single-dose – cell-based, flow cytometry, S. cerevisiae, cherry picks, confirmation (AID 2273).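 Further: median GFP channel fluorescence over the whole cell population gate.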 As to conditions: S. cerevisiae AGP1-GFP strain, 3 h, at 10 µM.
The nature of experiment [5]: TOR pathway CIT2 reporter hit retest – S. cerevisiae, GFP fusion, cherry picks, mother/daughter gates, confirmation (AID 2274). As to conditions: S. cerevisiae CIT2-GFP strain, flow cytometry, 3 h, at 10 µM, stronger effect = higher value.
Where [6] appears, read: measured here: daughter cell gate.
The mark [7] stands for this setting: measured here: mother cell gate.
The mark [8] stands for this setting: measured here: daughter cell gate response.
Where [9] appears, read: measured here: mother cell gate response.

The source made the active and inactive calls.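 How the source made its calls, unless noted: active means GFP response above 150% of the DMSO level; inconclusive means fewer than 70 events counted for a yeast strain; inactive means the rest.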

`CCN(C(=O)c1ccccc1Cl)c1ccccc1`: the GFP response vs DMSO was 98.5% (inactive) in experiment [1], 99% in experiment [1] (setting [6]), 98% in experiment [1] (setting [7]) and 99.3% (inactive) in experiment [3]. The GFP response relative to DMSO in experiment [2] is 107% (inactive); in experiment [2] (setting [8]), 104%; in experiment [2] (setting [9]), 110%. The GFP response, % of DMSO in experiment [4] was 98.8% (inactive); in experiment [5], 100% (inactive); in experiment [5] (setting [6]), 101%; in experiment [5] (setting [7]) it was 100%.
Take `O=C(Nc1ccccc1O)c1ccc(Cl)cc1`: the GFP response vs DMSO in experiment [1] was 96.8% (inactive); in experiment [1] (setting [6]), 95.6%; in experiment [1] (setting [7]), 96.6%; in experiment [3], 102% (inactive). In addition, the GFP response relative to DMSO in experiment [2] is 98.7% (inactive); in experiment [2] (setting [8]), 100%; in experiment [2] (setting [9]), 100%. In addition, the GFP response, % of DMSO in experiment [4] was 97.8% (inactive); in experiment [5] it was 100% (inactive); in experiment [5] (setting [6]), 99.7%; in experiment [5] (setting [7]), 98.7%.
For `O=C(c1cccc(COCC(F)(F)C(F)F)c1)N1CCN(c2ccccc2)CC1`, the GFP response vs DMSO in experiment [1] was 101% (inactive); in experiment [1] (setting [6]), 101%; in experiment [1] (setting [7]), 102%; in experiment [3] it was 104% (inactive). In addition, the GFP response relative to DMSO in experiment [2] was 100% (inactive); in experiment [2] (setting [8]), 97.9%; in experiment [2] (setting [9]), 97.5%. Further, the GFP response, % of DMSO in experiment [4] was 102% (inactive); in experiment [5], 97.8% (inactive); in experiment [5] (setting [6]) it was 96.4%; in experiment [5] (setting [7]), 98%.
Consider `CC(C)CC[n+]1ccccc1/C=C/c1ccc(N(C)C)cc1`, for which the GFP response vs DMSO is 98.2% (inactive) in experiment [1], 94.9% in experiment [1] (setting [6]), 95.5% in experiment [1] (setting [7]) and 126% (inactive) in experiment [3]. The GFP response relative to DMSO in experiment [2] is 107% (inactive); in experiment [2] (setting [8]), 108%; in experiment [2] (setting [9]), 107%. For the same compound, the GFP response, % of DMSO in experiment [4] was 107% (inactive); in experiment [5] it was 115% (inactive); in experiment [5] (setting [6]), 119%; in experiment [5] (setting [7]), 113%.
Consider `O=c1cnnc(SCc2ccc([N+](=O)[O-])cc2)[nH]1`, for which the GFP response vs DMSO in experiment [1] is 97.4% (inactive); in experiment [1] (setting [6]) it was 99.1%; in experiment [1] (setting [7]), 96.2%; in experiment [3] it was 105% (inactive). Moreover, the GFP response relative to DMSO in experiment [2] was 102% (inactive); in experiment [2] (setting [8]), 101%; in experiment [2] (setting [9]) it was 100%. Besides, the GFP response, % of DMSO is 96% (inactive) in experiment [4], 98.3% (inactive) in experiment [5], 99.1% in experiment [5] (setting [6]) and 98.5% in experiment [5] (setting [7]).
With `Cc1n[nH]c(C)c1N1C(=O)c2cccc3cc(Br)cc(c23)C1=O`, the GFP response vs DMSO in experiment [1] is 95.2% (inactive); in experiment [1] (setting [6]), 95.9%; in experiment [1] (setting [7]), 97%; in experiment [3] it was 99% (inactive). Also, the GFP response relative to DMSO is 99.5% (inactive) in experiment [2], 99.1% in experiment [2] (setting [8]) and 99.4% in experiment [2] (setting [9]). Besides, the GFP response, % of DMSO is 105% (inactive) in experiment [4], 102% (inactive) in experiment [5], 101% in experiment [5] (setting [6]) and 99.3% in experiment [5] (setting [7]).
Turning to `CC1(C)CCN2CCC(C)(C)c3c(O)ccc1c32`, the GFP response vs DMSO in experiment [1] was 105% (inactive); in experiment [1] (setting [6]) it was 105%; in experiment [1] (setting [7]), 107%; in experiment [3], 139% (inactive). Further, the figures for the GFP response relative to DMSO in experiment [2], in experiment [2] (setting [8]) and in experiment [2] (setting [9]) were 115% (inactive), 123% and 115%, respectively. Moreover, the GFP response, % of DMSO was 101% (inactive) in experiment [4], 121% (inactive) in experiment [5], 123% in experiment [5] (setting [6]) and 119% in experiment [5] (setting [7]).
For `COc1ccc(NS(=O)(=O)c2cccc3ccccc23)cc1`, the GFP response vs DMSO in experiment [1] is 99.4% (inactive); in experiment [1] (setting [6]) it was 99.6%; in experiment [1] (setting [7]), 99.2%; in experiment [3], 102% (inactive). Also, the GFP response relative to DMSO in experiment [2] is 97.9% (inactive); in experiment [2] (setting [8]), 97.6%; in experiment [2] (setting [9]), 97.2%. Besides, the GFP response, % of DMSO in experiment [4] was 101% (inactive); in experiment [5], 99.7% (inactive); in experiment [5] (setting [6]), 99.1%; in experiment [5] (setting [7]), 98.5%.
For `Cc1ccccc1NC(=O)c1ccccc1O`, the GFP response vs DMSO is 94% (inactive) in experiment [1], 92.9% in experiment [1] (setting [6]), 94% in experiment [1] (setting [7]) and 101% (inactive) in experiment [3]. Moreover, the GFP response relative to DMSO is 106% (inactive) in experiment [2], 101% in experiment [2] (setting [8]) and 108% in experiment [2] (setting [9]). For the same compound, the GFP response, % of DMSO in experiment [4] was 93.8% (inactive); in experiment [5], 100% (inactive); in experiment [5] (setting [6]), 97.4%; in experiment [5] (setting [7]), 98.1%.
`CS(=O)(=O)N1N=C(c2ccco2)CC1c1ccccc1` (stereo unspecified): the GFP response vs DMSO in experiment [1] is 100% (inactive); in experiment [1] (setting [6]), 101%; in experiment [1] (setting [7]), 99.9%; in experiment [3] it was 99% (inactive). In addition, the GFP response relative to DMSO was 102% (inactive) in experiment [2], 102% in experiment [2] (setting [8]) and 100% in experiment [2] (setting [9]). Also, the GFP response, % of DMSO in experiment [4] is 105% (inactive); in experiment [5], 106% (inactive); in experiment [5] (setting [6]), 105%; in experiment [5] (setting [7]) it was 103%.
For the compound `COc1ccc(/C=C/C(=O)c2ccccc2O)cc1`, the GFP response vs DMSO is 96.8% (inactive) in experiment [1], 96.7% in experiment [1] (setting [6]), 98.8% in experiment [1] (setting [7]) and 102% (inactive) in experiment [3]. Besides, the results for the GFP response relative to DMSO in experiment [2], in experiment [2] (setting [8]) and in experiment [2] (setting [9]) were 102% (inactive), 99.3% and 99.5%, respectively. Moreover, the GFP response, % of DMSO in experiment [4] was 102% (inactive); in experiment [5], 99.3% (inactive); in experiment [5] (setting [6]), 100%; in experiment [5] (setting [7]) it was 98%.
For the compound `CCNc1nc(-c2ccc(Cl)cc2)cs1`, the GFP response vs DMSO in experiment [1] is 101% (inactive); in experiment [1] (setting [6]) it was 100%; in experiment [1] (setting [7]) it was 101%; in experiment [3], 102% (inactive). The GFP response relative to DMSO in experiment [2] was 93.8% (inactive); in experiment [2] (setting [8]), 97.2%; in experiment [2] (setting [9]) it was 96.2%. For the same compound, the GFP response, % of DMSO is 97.8% (inactive) in experiment [4], 104% (inactive) in experiment [5], 101% in experiment [5] (setting [6]) and 106% in experiment [5] (setting [7]).
Consider `N#Cc1ccccc1Cn1cc(/C=C/[N+](=O)[O-])c2ccccc21`, for which the GFP response vs DMSO in experiment [1] is 96.3% (inactive); in experiment [1] (setting [6]), 98.3%; in experiment [1] (setting [7]), 95.1%; in experiment [3], 98.8% (inactive). Further, the results for the GFP response relative to DMSO in experiment [2], in experiment [2] (setting [8]) and in experiment [2] (setting [9]) were 132% (inactive), 129% and 134%, respectively. Also, the GFP response, % of DMSO is 104% (inactive) in experiment [4], 97.2% (inactive) in experiment [5], 100% in experiment [5] (setting [6]) and 91.8% in experiment [5] (setting [7]).
For the compound `CCSc1nnc(NC(=O)c2ccccn2)s1`, the GFP response vs DMSO in experiment [1] was 101% (inactive); in experiment [1] (setting [6]) it was 100%; in experiment [1] (setting [7]), 99.8%; in experiment [3], 122% (inactive). Further, the GFP response relative to DMSO in experiment [2] was 257% (active); in experiment [2] (setting [8]), 223%; in experiment [2] (setting [9]) it was 254%. The GFP response, % of DMSO in experiment [4] is 93.8% (inactive); in experiment [5], 97.8% (inactive); in experiment [5] (setting [6]) it was 104%; in experiment [5] (setting [7]), 91%.
`CCOC(=O)Cn1cc(/C=C/[N+](=O)[O-])c2ccccc21`: the GFP response vs DMSO in experiment [1] is 95.8% (inactive); in experiment [1] (setting [6]), 92.7%; in experiment [1] (setting [7]), 93.5%; in experiment [3], 99.3% (inactive). Besides, the GFP response relative to DMSO is 160% (active) in experiment [2], 153% in experiment [2] (setting [8]) and 157% in experiment [2] (setting [9]). For the same compound, the GFP response, % of DMSO in experiment [4] was 95% (inactive); in experiment [5], 88.9% (inactive); in experiment [5] (setting [6]), 92.3%; in experiment [5] (setting [7]) it was 83.7%.
`CS(=O)(=O)Nc1ccc(C2=NN(S(C)(=O)=O)C(c3ccccc3)C2)cc1` (stereo unspecified): the GFP response vs DMSO was 98.7% (inactive) in experiment [1], 98.1% in experiment [1] (setting [6]), 98.6% in experiment [1] (setting [7]) and 157% (inactive) in experiment [3]. Moreover, the figures for the GFP response relative to DMSO in experiment [2], in experiment [2] (setting [8]) and in experiment [2] (setting [9]) were 133% (inactive), 138% and 129%, respectively. For the same compound, the GFP response, % of DMSO in experiment [4] is 115% (inactive); in experiment [5], 114% (inactive); in experiment [5] (setting [6]), 112%; in experiment [5] (setting [7]), 114%.
